Source: ChEMBL document CHEMBL4689842, “EUbOPEN Chemogenomics Library wave 1” (2021)
“And” between values parts separate entries of the source, which are not always exact repeats. Equal values may be shown once.

Tested on: HEK-293T
Assay: Multiplex assay against HEK293T;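 on Population Tubulin-Different-Phenotype (%): share of the cells with healthy nuclei that show this phenotype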
Format: toxicity, cell-based
Conditions: human
Outline: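 Values for tubulin, mitochondrial-mass and membrane-permeability phenotypes are per cents of cells with healthy nuclei. These cells were identified by CellPathfinder machine-learning gating of live cells that had been stained at seeding with Hoechst33342, BioTracker Green Microtubule Cytoskeleton Dye, MitoTracker Red and Annexin V Alexa Fluor 680 and imaged on a CQ1 microscope at 37°C and 5% CO2 after compound addition. The gating first set Hoechst high-intensity objects apart from normal cells, then split normal cells into healthy, pyknosed or fragmented nuclei, and pyknosed cells into mitotic or apoptotic.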

[1] = 12 h, 1 µM, compound concentration 1 uM, replicate 1
[2] = 12 h, 1 µM, compound concentration 1 uM, replicate 2
[3] = 12 h, 10 µM, compound concentration 10 uM, replicate 1
[4] = 12 h, 10 µM, compound concentration 10 uM, replicate 2
[5] = 24 h, 1 µM, compound concentration 1 uM, replicate 1
[6] = 24 h, 1 µM, compound concentration 1 uM, replicate 2
[7] = 24 h, 10 µM, compound concentration 10 uM, replicate 1
[8] = 24 h, 10 µM, compound concentration 10 uM, replicate 2
[9] = 48 h, 1 µM, compound concentration 1 uM, replicate 1
[10] = 48 h, 1 µM, compound concentration 1 uM, replicate 2
[11] = 48 h, 10 µM, compound concentration 10 uM, replicate 1
[12] = 48 h, 10 µM, compound concentration 10 uM, replicate 2

## Nc1c(C(=O)NCc2ccc(C(=O)NCCCC3CCCCC3)cc2)cnn1-c1ccccc1 [SR-318]
[1]
  Population Apoptotic (%): 38% and 53% and 33%
  Population Fragmented Nuclei (%): 11% and 10%
  Population Healthy Nuclei (%): 45% and 28% and 41%
  Population Hoechst High Intensity Objects (%): 13% and 14% and 11%
  Population Membrane Permeable-Phenotype (%): 1%
  Population Mitochondria Different-Phenotype (%): 68% and 75% and 77%
  Population Mitotic Cells (%): 61% and 46% and 66%
  Population Normal (%): 86% and 85% and 88%
  Population Pyknosed Nuclei (%): 45% and 60% and 48%
  Population Tubulin-Different-Phenotype (%): 37% and 47% and 50%
  Total Cell Count: 564 and 341 and 583
[2]
  Population Apoptotic (%): 8% and 14% and 10%
  Population Fragmented Nuclei (%): 9% and 6%
  Population Healthy Nuclei (%): 39% and 42% and 51%
  Population Hoechst High Intensity Objects (%): 4% and 5% and 2%
  Population Membrane Permeable-Phenotype (%): 8% and 6% and 4%
  Population Mitochondria Different-Phenotype (%): 22% and 14% and 17%
  Population Mitotic Cells (%): 91% and 85% and 89%
  Population Normal (%): 95% and 94% and 97%
  Population Pyknosed Nuclei (%): 51% and 47% and 41%
  Population Tubulin-Different-Phenotype (%): 18% and 20% and 15%
  Total Cell Count: 208 and 203 and 249
[3]
  Population Apoptotic (%): 43% and 67% and 60%
  Population Fragmented Nuclei (%): 13% and 17% and 12%
  Population Healthy Nuclei (%): 21% and 14% and 18%
  Population Hoechst High Intensity Objects (%): 16% and 13% and 15%
  Population Membrane Permeable-Phenotype (%): 5% and 2% and 1%
  Population Mitochondria Different-Phenotype (%): 97% and 100% and 94%
  Population Mitotic Cells (%): 56% and 32% and 39%
  Population Normal (%): 83% and 86% and 84%
  Population Pyknosed Nuclei (%): 64% and 68%
  Population Tubulin-Different-Phenotype (%): 90% and 89% and 92%
  Total Cell Count: 492 and 305 and 342
[4]
  Population Apoptotic (%): 42% and 40% and 53%
  Population Fragmented Nuclei (%): 2% and 5%
  Population Healthy Nuclei (%): 31% and 23%
  Population Hoechst High Intensity Objects (%): 6% and 3%
  Population Membrane Permeable-Phenotype (%): 7% and 4%
  Population Mitochondria Different-Phenotype (%): 82% and 78% and 79%
  Population Mitotic Cells (%): 57% and 59% and 46%
  Population Normal (%): 93% and 96%
  Population Pyknosed Nuclei (%): 66% and 62% and 70%
  Population Tubulin-Different-Phenotype (%): 78% and 84%
  Total Cell Count: 272 and 248 and 191
[5]
  Population Apoptotic (%): 42% and 41% and 52%
  Population Fragmented Nuclei (%): 12% and 10% and 16%
  Population Healthy Nuclei (%): 40% and 46% and 27%
  Population Hoechst High Intensity Objects (%): 15% and 12%
  Population Membrane Permeable-Phenotype (%): 3% and 1% and 5%
  Population Mitochondria Different-Phenotype (%): 71% and 56% and 69%
  Population Mitotic Cells (%): 57% and 58% and 47%
  Population Normal (%): 84% and 87%
  Population Pyknosed Nuclei (%): 46% and 43% and 55%
  Population Tubulin-Different-Phenotype (%): 48% and 34% and 54%
  Total Cell Count: 634 and 591 and 363
[6]
  Population Apoptotic (%): 11% and 13% and 5%
  Population Fragmented Nuclei (%): 5% and 9% and 6%
  Population Healthy Nuclei (%): 64% and 62% and 70%
  Population Hoechst High Intensity Objects (%): 2%
  Population Membrane Permeable-Phenotype (%): 7%
  Population Mitochondria Different-Phenotype (%): 14% and 23% and 18%
  Population Mitotic Cells (%): 88% and 86% and 94%
  Population Normal (%): 97%
  Population Pyknosed Nuclei (%): 30% and 27% and 22%
  Population Tubulin-Different-Phenotype (%): 22% and 26% and 15%
  Total Cell Count: 245 and 241 and 330
[7]
  Population Apoptotic (%): 50% and 60% and 64%
  Population Fragmented Nuclei (%): 18% and 20%
  Population Healthy Nuclei (%): 22% and 16% and 17%
  Population Hoechst High Intensity Objects (%): 19% and 15% and 14%
  Population Membrane Permeable-Phenotype (%): 0%
  Population Mitochondria Different-Phenotype (%): 98% and 97% and 96%
  Population Mitotic Cells (%): 49% and 39% and 35%
  Population Normal (%): 80% and 84% and 85%
  Population Pyknosed Nuclei (%): 58% and 63% and 61%
  Population Tubulin-Different-Phenotype (%): 94% and 86% and 90%
  Total Cell Count: 489 and 314 and 331
[8]
  Population Apoptotic (%): 61% and 57% and 59%
  Population Fragmented Nuclei (%): 6% and 3%
  Population Healthy Nuclei (%): 42% and 47% and 50%
  Population Hoechst High Intensity Objects (%): 4% and 5%
  Population Membrane Permeable-Phenotype (%): 3% and 1% and 2%
  Population Mitochondria Different-Phenotype (%): 90% and 89% and 87%
  Population Mitotic Cells (%): 38% and 42% and 40%
  Population Normal (%): 95% and 94%
  Population Pyknosed Nuclei (%): 50% and 49% and 46%
  Population Tubulin-Different-Phenotype (%): 93%
  Total Cell Count: 222 and 291 and 281
[9]
  Population Apoptotic (%): 50% and 32% and 31%
  Population Fragmented Nuclei (%): 17% and 13% and 15%
  Population Healthy Nuclei (%): 35% and 64% and 52%
  Population Hoechst High Intensity Objects (%): 15% and 9% and 12%
  Population Membrane Permeable-Phenotype (%): 0%
  Population Mitochondria Different-Phenotype (%): 46% and 27% and 47%
  Population Mitotic Cells (%): 50% and 67% and 68%
  Population Normal (%): 84% and 90% and 87%
  Population Pyknosed Nuclei (%): 46% and 21% and 32%
  Population Tubulin-Different-Phenotype (%): 28% and 25% and 40%
  Total Cell Count: 384 and 851 and 794
[10]
  Population Apoptotic (%): 20% and 10% and 15%
  Population Fragmented Nuclei (%): 7% and 9% and 3%
  Population Healthy Nuclei (%): 82% and 81%
  Population Hoechst High Intensity Objects (%): 4%
  Population Membrane Permeable-Phenotype (%): 3% and 1%
  Population Mitochondria Different-Phenotype (%): 9% and 7% and 13%
  Population Mitotic Cells (%): 79% and 89% and 84%
  Population Normal (%): 95%
  Population Pyknosed Nuclei (%): 10% and 9% and 15%
  Population Tubulin-Different-Phenotype (%): 24% and 17% and 22%
  Total Cell Count: 386 and 610 and 321
[11]
  Population Apoptotic (%): 68% and 72% and 52%
  Population Fragmented Nuclei (%): 28% and 25%
  Population Healthy Nuclei (%): 22% and 19% and 26%
  Population Hoechst High Intensity Objects (%): 13% and 18% and 16%
  Population Membrane Permeable-Phenotype (%): 0%
  Population Mitochondria Different-Phenotype (%): 98% and 96% and 95%
  Population Mitotic Cells (%): 31% and 27% and 47%
  Population Normal (%): 86% and 81% and 84%
  Population Pyknosed Nuclei (%): 48% and 55%
  Population Tubulin-Different-Phenotype (%): 98% and 94% and 82%
  Total Cell Count: 329 and 319 and 500
[12]
  Population Apoptotic (%): 66%
  Population Fragmented Nuclei (%): 5% and 7% and 8%
  Population Healthy Nuclei (%): 69% and 65% and 61%
  Population Hoechst High Intensity Objects (%): 3% and 6%
  Population Membrane Permeable-Phenotype (%): 2% and 1%
  Population Mitochondria Different-Phenotype (%): 85% and 90% and 93%
  Population Mitotic Cells (%): 33%
  Population Normal (%): 96% and 93%
  Population Pyknosed Nuclei (%): 25% and 26% and 30%
  Population Tubulin-Different-Phenotype (%): 95%
  Total Cell Count: 373 and 318 and 253
